Measurements from ChEMBL document CHEMBL4732105, “First orally bioavailable prodrug of proteolysis targeting chimera (PROTAC) degrades cyclin-dependent kinases 2/4/6 in vivo” (Eur J Med Chem, 2021).
Activity calls are given as the source filed them. The rule behind the calls is not given here.

Legend:
A-375 [1] = experiment: Induction of apoptosis in human A-375 cells assessed as increase in bax level upto 2000 nM incubated for 48 hrs by Western blot analysis; type: functional, cell-based; settings: dose nM <=2000, time 48.0 hrs
Method in brief: (§1)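 A375 and B16F10 cells incubated with compound for 48 h. Cleaved caspase-3, cleaved PARP, total P53, Bcl-2 and Bax measured by western blot.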

A-375 [2] = experiment: Induction of apoptosis in human A-375 cells assessed as late apoptotic cells at 250 nM incubated for 48 hrs by Annexin V-FITC/PI staining based flow cytometry (reference value: 3.28%); type: functional
A-375 [3] = experiment: Induction of apoptosis in human A-375 cells assessed as increase in P-53 level upto 2000 nM incubated for 48 hrs by Western blot analysis; type: functional, cell-based; settings: dose nM <=2000, time 48.0 hrs; method in brief: as §1
B16-F10 [4] = experiment: Induction of cell cycle arrest in mouse B16-F10 cells assessed as accumulation at G1 phase at 50 uM incubated for 48 hrs by propidium iodide staining based flow cytometry (reference value: 52.59%); type: functional
A-375 [5] = experiment: Cytotoxicity against human A375 cells assessed as reduction in cell viability after 72 hrs by MTT assay; type: functional, cell-based; settings: A-375, 72 h
Method in brief: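 Cells exposed to compound for 72 h and viability read by MTT; IC50 from three independent experiments.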

[6] = Tmax in Sprague-Dawley rat at 10 mg/kg, iv; type: ADME, organism-based; settings: in vivo
Method in brief: (§2)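 SD rats, n = 3, single dose of prodrug: IV by tail vein at 10 mg/Kg, or PO at 200 mg/Kg. Plasma levels of prodrug and released active degrader followed over 0–12 h. Parameters derived by a non-compartmental model.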

[7] = biological target: T1, Protein cereblon/Cyclin-dependent kinase 4 (Homo sapiens) (UniProt P11802+Q96SW2); experiment: Protac activity at CRBN/CDK4 in human A-375 cells assessed as induction of CDK4 protein degradation at 1000 nM by Western blot analysis; type: cell-based; settings: time hrs <=12, TDE = time-dependent effect
Method in brief: (§3)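 B16F10 and A375 cells treated with DMSO or serial dilutions of compound for 12 h (concentration series), or for the indicated times (time course). CDK2, CDK4 and CDK6 protein levels determined by western blot.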

B16-F10 [8] = experiment: Induction of cell cycle arrest in mouse B16-F10 cells assessed as accumulation at G1 phase at 100 uM incubated for 48 hrs by propidium iodide staining based flow cytometry (reference value: 52.59%); type: functional
A-375 [9] = experiment: Induction of apoptosis in human A-375 cells assessed as necrotic cells at 1000 nM incubated for 48 hrs by Annexin V-FITC/PI staining based flow cytometry (reference value: 0.602%); type: functional
[10] = biological target: Protein cereblon/Cyclin-dependent kinase 4 (Mus musculus) (UniProt P30285+Q8C7D2); experiment: Protac activity at CRBN/CDK4 in mouse B16F10 cells assessed as induction of CDK4 protein degradation at 100 nM for 6 hrs in presence of proteasome inhibitor MG132 by Western blot analysis; type: cell-based; settings: B16-F10
Method in brief: (§4)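 B16F10 cells pre-treated 2 h with DMSO, pomalidomide (10 μM), MG132 (20 μM) or a parent CDK ligand, then exposed to 100 nM degrader for 6 h. CDK2/4/6 protein levels read by western blot.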

[11] = biological target: T2, Protein cereblon/Cyclin-dependent kinase 2 (Mus musculus) (UniProt P97377+Q8C7D2); experiment: Protac activity at CRBN/CDK2 in mouse B16F10 cells assessed as induction of CDK2 protein degradation at 100 nM for 6 hrsin presence of methyl 6-(7-cyclopentyl-6-(dimethylcarbamoyl)-7H-pyrrolo[2,3-d]pyrimidin-2-ylamino)nicotinate by Western blot analysis; type: cell-based; settings: B16-F10, time 6.0 hrs; method in brief: as §4
[12] = biological target: Protein cereblon/Cyclin-dependent kinase 6 (Homo sapiens) (UniProt Q00534+Q96SW2); experiment: Protac activity at CRBN/CDK6 in human A-375 cells assessed as induction of CDK6 protein degradation at 1000 nM by Western blot analysis; type: cell-based; settings: time hrs <=12, TDE = time-dependent effect; method in brief: as §3
B16-F10 [13] = experiment: Induction of apoptosis in mouse B16F10 cells assessed as decrease in Bcl-2 level upto 1000 nM incubated for 48 hrs by Western blot analysis; type: functional, cell-based; settings: dose nM <=1000, time 48.0 hrs; method in brief: as §1
[14] = biological target: T1, Protein cereblon/Cyclin-dependent kinase 4 (Homo sapiens); experiment: Protac activity at CRBN/CDK4 in human A-375 cells assessed as induction of CDK4 protein degradation after 12 hrs by Western blot analysis; type: cell-based; settings: dose 62.5-1000 nM; method in brief: as §3
[15] = biological target: T3, Protein cereblon/Cyclin-dependent kinase 6 (Mus musculus) (UniProt Q8C7D2+Q64261); experiment: Protac activity at CRBN/CDK6 in mouse B16F10 cells assessed as induction of CDK6 protein degradation at 100 nM for 6 hrsin presence of Pomalidomide by Western blot analysis; type: cell-based; settings: B16-F10, time 6.0 hrs; method in brief: as §4
A-375 [16] = experiment: Induction of apoptosis in human A-375 cells assessed as necrotic cells at 500 nM incubated for 48 hrs by Annexin V-FITC/PI staining based flow cytometry (reference value: 0.602%); type: functional
B16-F10 [17] = experiment: Induction of apoptosis in mouse B16F10 cells assessed as increase in bax level upto 1000 nM incubated for 48 hrs by Western blot analysis; type: functional, cell-based; settings: dose nM <=1000, time 48.0 hrs; method in brief: as §1
A-375 [18] = experiment: Induction of apoptosis in human A-375 cells assessed as viable cells at 250 nM incubated for 48 hrs by Annexin V-FITC/PI staining based flow cytometry (reference value: 93.3%); type: functional; settings: read-out: Activity
B16-F10 [19] = experiment: Induction of cell cycle arrest in mouse B16-F10 cells assessed as accumulation at G2 phase at 100 uM incubated for 48 hrs by propidium iodide staining based flow cytometry (reference value: 18.22%); type: functional
[20] = Tmax in Sprague-Dawley rat at 200 mg/kg, po; type: ADME, organism-based; settings: in vivo; method in brief: as §2
B16-F10 [21] = experiment: Induction of apoptosis in mouse B16F10 cells assessed as early apoptotic cells at 500 nM incubated for 48 hrs by Annexin V-FITC/PI staining based flow cytometry (reference value: 3.52%); type: functional
B16-F10 [22] = experiment: Induction of apoptosis in mouse B16F10 cells assessed as necrotic cells at 500 nM incubated for 48 hrs by Annexin V-FITC/PI staining based flow cytometry (reference value: 0.21%); type: functional
[23] = biological target: T2, Protein cereblon/Cyclin-dependent kinase 2 (Mus musculus); experiment: Protac activity at CRBN/CDK2 in mouse B16F10 cells assessed as induction of CDK2 protein degradation at 100 nM for 6 hrs in presence of proteasome inhibitor MG132 by Western blot analysis; type: cell-based; settings: B16-F10; method in brief: as §4
A-375 [24] = experiment: Induction of cell cycle arrest in human A-375 cells assessed as accumulation at G1 phase at 250 uM incubated for 48 hrs by propidium iodide staining based flow cytometry (reference value: 58.26%); type: functional
Method in brief: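 Tumor cells incubated 48 h in complete medium with compound or DMSO at various concentrations, stained with propidium iodide, and DNA content read by flow cytometry. G0/G1, S and G2/M fractions reported; mean ± SD, n = 3, Student's t-test.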

B16-F10 [25] = experiment: Induction of cell cycle arrest in mouse B16F10 cells assessed as accumulation at G2/M phase upto 100 uM incubated for 48 hrs by propidium iodide staining based flow cytometry; type: functional; settings: dose microM <=100, time 48.0 hrs
[26] = biological target: T3, Protein cereblon/Cyclin-dependent kinase 6 (Mus musculus); experiment: Protac activity at CRBN/CDK6 in mouse B16F10 cells assessed as induction of CDK6 protein degradation at 100 nM for 6 hrsin presence of methyl 6-(7-cyclopentyl-6-(dimethylcarbamoyl)-7H-pyrrolo[2,3-d]pyrimidin-2-ylamino)nicotinate by Western blot analysis; type: cell-based; settings: B16-F10, time 6.0 hrs; method in brief: as §4

T3 sequence (Q64261 whole entry, looked up): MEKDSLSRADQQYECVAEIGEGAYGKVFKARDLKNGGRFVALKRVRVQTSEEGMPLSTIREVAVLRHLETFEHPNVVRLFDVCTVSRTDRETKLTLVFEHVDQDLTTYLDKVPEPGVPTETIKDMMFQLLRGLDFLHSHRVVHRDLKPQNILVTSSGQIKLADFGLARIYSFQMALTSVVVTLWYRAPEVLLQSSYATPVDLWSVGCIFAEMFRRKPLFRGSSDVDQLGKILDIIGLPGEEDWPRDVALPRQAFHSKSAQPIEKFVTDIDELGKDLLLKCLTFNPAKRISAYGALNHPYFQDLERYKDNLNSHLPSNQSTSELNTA
T3 sequence (Q8C7D2 whole entry, looked up): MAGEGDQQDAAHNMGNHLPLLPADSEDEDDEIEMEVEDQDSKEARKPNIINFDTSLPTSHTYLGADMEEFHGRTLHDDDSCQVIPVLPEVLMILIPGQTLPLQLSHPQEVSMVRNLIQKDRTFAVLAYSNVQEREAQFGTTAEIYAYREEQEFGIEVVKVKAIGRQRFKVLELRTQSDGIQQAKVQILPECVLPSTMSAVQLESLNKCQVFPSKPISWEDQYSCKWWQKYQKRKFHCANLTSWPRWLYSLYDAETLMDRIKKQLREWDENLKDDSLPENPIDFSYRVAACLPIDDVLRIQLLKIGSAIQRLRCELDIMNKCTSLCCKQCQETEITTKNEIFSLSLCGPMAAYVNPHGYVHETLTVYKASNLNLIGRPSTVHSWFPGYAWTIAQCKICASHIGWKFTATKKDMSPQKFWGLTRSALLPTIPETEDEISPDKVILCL
T1 sequence (P11802 2-303 limits assumed): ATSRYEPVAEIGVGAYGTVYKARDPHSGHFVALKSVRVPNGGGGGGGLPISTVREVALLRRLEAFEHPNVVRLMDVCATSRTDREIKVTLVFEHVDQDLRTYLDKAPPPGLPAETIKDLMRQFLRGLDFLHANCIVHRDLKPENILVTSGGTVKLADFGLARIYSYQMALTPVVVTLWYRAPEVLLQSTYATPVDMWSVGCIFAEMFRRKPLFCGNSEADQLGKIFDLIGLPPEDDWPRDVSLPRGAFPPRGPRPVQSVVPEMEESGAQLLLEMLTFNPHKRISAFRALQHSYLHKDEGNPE
T1 sequence (Q96SW2 whole entry partner): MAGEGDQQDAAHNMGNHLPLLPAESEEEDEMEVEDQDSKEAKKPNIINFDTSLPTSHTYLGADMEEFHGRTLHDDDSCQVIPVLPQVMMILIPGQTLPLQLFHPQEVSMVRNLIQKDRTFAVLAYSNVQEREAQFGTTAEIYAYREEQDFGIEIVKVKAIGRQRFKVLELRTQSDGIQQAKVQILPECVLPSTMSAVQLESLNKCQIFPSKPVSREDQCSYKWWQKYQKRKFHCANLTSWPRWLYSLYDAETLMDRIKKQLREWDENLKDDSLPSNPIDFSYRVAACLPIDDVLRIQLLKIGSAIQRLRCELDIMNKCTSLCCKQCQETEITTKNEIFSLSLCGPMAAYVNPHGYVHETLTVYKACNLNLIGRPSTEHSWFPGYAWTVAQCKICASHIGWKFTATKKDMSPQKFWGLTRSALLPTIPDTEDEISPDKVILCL
T2 sequence (Q8C7D2 whole entry, looked up, other chains not shown): as the sequence (Q8C7D2 whole entry, looked up) above
Sequence of Protein cereblon/Cyclin-dependent kinase 6 (Homo sapiens) (Q00534 whole entry, looked up): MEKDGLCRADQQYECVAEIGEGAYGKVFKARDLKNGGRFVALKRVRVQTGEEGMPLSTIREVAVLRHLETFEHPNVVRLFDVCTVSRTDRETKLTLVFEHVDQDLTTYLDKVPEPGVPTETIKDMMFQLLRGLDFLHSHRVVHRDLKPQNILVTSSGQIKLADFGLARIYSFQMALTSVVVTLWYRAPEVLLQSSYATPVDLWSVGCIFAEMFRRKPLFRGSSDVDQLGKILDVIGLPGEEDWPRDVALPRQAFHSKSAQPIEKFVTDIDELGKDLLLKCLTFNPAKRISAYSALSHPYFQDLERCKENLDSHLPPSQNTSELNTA
Sequence of Protein cereblon/Cyclin-dependent kinase 6 (Homo sapiens) (Q96SW2 whole entry, looked up): as the sequence (Q96SW2 whole entry partner) above
Sequence of Protein cereblon/Cyclin-dependent kinase 4 (Mus musculus) (P30285 whole entry, looked up): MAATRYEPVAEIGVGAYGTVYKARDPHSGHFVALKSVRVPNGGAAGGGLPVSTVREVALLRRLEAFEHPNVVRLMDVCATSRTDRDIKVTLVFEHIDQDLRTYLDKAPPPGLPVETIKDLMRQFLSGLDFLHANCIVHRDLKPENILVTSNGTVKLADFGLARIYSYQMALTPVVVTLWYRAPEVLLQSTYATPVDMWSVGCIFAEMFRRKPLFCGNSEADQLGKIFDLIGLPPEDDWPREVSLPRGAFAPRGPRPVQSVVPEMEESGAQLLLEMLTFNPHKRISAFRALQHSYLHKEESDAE
Sequence of Protein cereblon/Cyclin-dependent kinase 4 (Mus musculus) (Q8C7D2 whole entry, looked up): as the sequence (Q8C7D2 whole entry, looked up) above

Tmax [6]: 45 min
Activity [7]: Tde
Activity [10]: inactive
Activity [11]: inactive
Activity [12]: Tde
Activity [14]: Dose-dependent effect
Activity [15]: inactive
Tmax [20]: 15 min
Activity [23]: inactive
Activity [26]: inactive
Structure (SMILES): CN(C)C(=O)c1cc2cnc(Nc3ccc(C(=O)NCCCCCCNc4cccc5c4C(=O)N(C4CCC(=O)NC4=O)C5=O)cc3)nc2n1C1CCCC1 (stereo unspecified)
Activity (A-375 [1]): Active
Activity (A-375 [2]): 3.78%
Activity (A-375 [3]): Active
Activity (B16-F10 [4]): 49.54%
IC50 (A-375 [5]): 166 nM
Activity (B16-F10 [8]): 52.42%
Activity (A-375 [9]): 0.273%
Activity (B16-F10 [13]): Active
Activity (A-375 [16]): 0.153%
Activity (B16-F10 [17]): Active
viability at 0.25 µM (A-375 [18]): 90.5%
Activity (B16-F10 [19]): 30.56%
Activity (B16-F10 [21]): 93.6%
Activity (B16-F10 [22]): 0.081%
Activity (A-375 [24]): 67.64%
Activity (B16-F10 [25]): Active
